# Measured values from ChEMBL document CHEMBL1671850, “Discovery of a benzo[e]pyrimido-[5,4-b][1,4]diazepin-6(11H)-one as a Potent and Selective Inhibitor of Big MAP Kinase 1” (ACS Med Chem Lett, 2011).
# How the values were obtained:
# [1] = target: Mitogen-activated protein kinase 7 (Homo sapiens, UniProt Q13164); assay: Inhibition of EGF-induced BMK1 autophosphorylation in human HeLa cells by SDS-PAGE analysis; format: cell-based
# PC-3 = assay: Antiproliferative activity against human PC3 cells after 72 hrs; format: functional, cell-based; conditions: PC-3, 72 h
# BPH-1 = assay: Antiproliferative activity against human BPH1 cells after 72 hrs; format: functional, cell-based; conditions: BPH-1, 72 h
# MCF7 = assay: Antiproliferative activity against human MCF7 cells after 72 hrs; format: functional, cell-based; conditions: MCF7, 72 h
# AU565 = assay: Antiproliferative activity against human AU565 cells after 72 hrs; format: functional, cell-based; conditions: AU565, 72 h
# SK-N-AS = assay: Antiproliferative activity against human SK-N-AS cells after 72 hrs; format: functional, cell-based
# NCI-H1299 = assay: Antiproliferative activity against human NCI-H1299 cells after 72 hrs; format: functional, cell-based; conditions: NCI-H1299, 72 h
# NCI-H522 = assay: Antiproliferative activity against human NCI-H522 cells after 72 hrs; format: functional, cell-based; conditions: NCI-H522, 72 h
# [2] = AUC (0 to infinity) in mouse at 1 mg/kg, iv; format: ADME, organism-based; set-up: time infinity, dose 1 mg/kg, route intravenous; conditions: plasma
# Outline: (§1)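 Single-dose pharmacokinetics: rats given 1 mg/kg intravenous or 2 mg/kg oral; mice given 1 mg/kg intravenous or 10 mg/kg oral. Plasma concentration profiles yield Tmax, Cmax, AUC0-∞, half-life, plasma clearance, Vss and oral bioavailability.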
# [3] = Half life in mouse at 1 mg/kg, iv; format: ADME, organism-based; set-up: dose 1 mg/kg, route intravenous; conditions: in vivo; outline: as §1
# [4] = Plasma clearance in mouse at 1 mg/kg, iv; format: ADME, organism-based; set-up: dose 1 mg/kg, route intravenous; outline: as §1
# [5] = Volume of distribution at steady state in mouse at 1 mg/kg, iv; format: ADME, organism-based; set-up: dose 1 mg/kg, route intravenous; conditions: in vivo, read-out: Vdss; outline: as §1
# [6] = Tmax in mouse at 10 mg/kg, po; format: ADME, organism-based; set-up: dose 10 mg/kg, route oral; conditions: in vivo; outline: as §1
# [7] = Cmax in mouse at 10 mg/kg, po; format: ADME, organism-based; set-up: dose 10 mg/kg, route oral; conditions: in vivo; outline: as §1
# [8] = AUC (0 to infinity) in mouse at 10 mg/kg, po; format: ADME, organism-based; set-up: time infinity, dose 10 mg/kg, route oral; conditions: plasma; outline: as §1
# [9] = Oral bioavailability in mouse at 10 mg/kg; format: ADME, organism-based; conditions: in vivo; outline: as §1
# [10] = target: Serine/threonine-protein kinase DCLK1 (Homo sapiens, UniProt O15075); assay: Binding affinity to DCAMKL1 by immobilized ligand displacement assay
# Outline: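 Dissociation constant (Kd) measured in the Ambit KINOMEScan competition binding format, which reads kinase displacement from an immobilized ligand.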
# [11] = target: Serine/threonine-protein kinase DCLK2 (Homo sapiens, UniProt Q8N568); assay: Binding affinity to DCAMKL2 by immobilized ligand displacement assay
# Outline: (§2)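 KINOMEscan-type competition binding: displacement of kinase from an immobilized ligand; Kd values determined for individual kinases.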
# [12] = target: Non-receptor tyrosine-protein kinase TNK1 (Homo sapiens, UniProt Q13470); assay: Binding affinity to TNK1 by immobilized ligand displacement assay; outline: as §2
# [13] = Tmax in rat at 1 mg/kg, iv; format: ADME, organism-based; set-up: dose 1 mg/kg, route intravenous; conditions: in vivo; outline: as §1
# [14] = Cmax in rat at 1 mg/kg, iv; format: ADME, organism-based; set-up: dose 1 mg/kg, route intravenous; conditions: in vivo; outline: as §1
# [15] = AUC (0 to infinity) in rat at 1 mg/kg, iv; format: ADME, organism-based; set-up: time infinity, dose 1 mg/kg, route intravenous; conditions: plasma; outline: as §1
# [16] = Half life in rat at 1 mg/kg, iv; format: ADME, organism-based; set-up: dose 1 mg/kg, route intravenous; conditions: in vivo; outline: as §1
# [17] = Plasma clearance in rat at 1 mg/kg, iv; format: ADME, organism-based; set-up: dose 1 mg/kg, route intravenous; outline: as §1
# [18] = Volume of distribution at steady state in rat at 1 mg/kg, iv; format: ADME, organism-based; set-up: dose 1 mg/kg, route intravenous; conditions: in vivo, read-out: Vdss; outline: as §1
# [19] = Tmax in rat at 2 mg/kg, po; format: ADME, organism-based; set-up: dose 2 mg/kg, route oral; conditions: in vivo; outline: as §1
# [20] = Cmax in rat at 2 mg/kg, po; format: ADME, organism-based; set-up: dose 2 mg/kg, route oral; conditions: in vivo; outline: as §1
# [21] = AUC (0 to infinity) in rat at 2 mg/kg, po; format: ADME, organism-based; set-up: time infinity, dose 2 mg/kg, route oral; conditions: plasma; outline: as §1
# Rattus norvegicus = assay: Half life in rat at 2 mg/kg, po; format: ADME, organism-based; set-up: dose 2 mg/kg, route oral; conditions: in vivo; outline: as §1
# [22] = Plasma clearance in rat at 2 mg/kg, po; format: ADME, organism-based; set-up: dose 2 mg/kg, route oral; outline: as §1
# [23] = Oral bioavailability in rat at 2 mg/kg; format: ADME, organism-based; conditions: in vivo; outline: as §1
# HeLa = assay: Antitumor activity against human HeLa cells xenografted in mouse assessed as inhibition of tumor growth at 50 mg/kg, ip bid for 28 days; format: functional; conditions: route intraperitoneal
# Outline: (§3)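 HeLa cell xenograft in mice; tumor-bearing animals injected intraperitoneally with 50 mg/kg or vehicle solution twice daily for 28 days; tumor growth compared against vehicle.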
# Mus musculus = assay: Toxicity in human HeLa cells xenografted mouse assessed as tolerability at 50 mg/kg ip bid for 28 days; format: organism-based; set-up: dose 50 mg/kg, route intraperitoneal; conditions: in vivo; outline: as §3
# [24] = system: Tyrosine-protein kinase ABL1 (Homo sapiens), P00519 [F317I]; assay: Binding affinity to ABL1 F317I mutant at 10 uM by immobilized ligand displacement assay
# Outline: (§4)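 Ambit KINOMEScan competition binding panel (402 kinases). Kinase displacement from an immobilized ligand is read relative to a DMSO control. Hits are kinases showing more than […] displacement. The text gives the test concentration as 10 μM.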
# [25] = target: Protein-tyrosine kinase 6 (Homo sapiens) (UniProt Q13882); assay: Binding affinity to BRK at 10 uM by immobilized ligand displacement assay; outline: as §4
# [26] = target: Macrophage colony-stimulating factor 1 receptor (Homo sapiens) (UniProt P07333); assay: Binding affinity to c-FMS at 10 uM by immobilized ligand displacement assay; outline: as §4
# [27] = target: Cyclin-G-associated kinase (Homo sapiens) (UniProt O14976); assay: Binding affinity to GAK at 10 uM by immobilized ligand displacement assay; outline: as §4
# [28] = system: Mast/stem cell growth factor receptor Kit (Homo sapiens), P10721 [L576P]; assay: Binding affinity to KIT L576P mutant at 10 uM by immobilized ligand displacement assay; outline: as §4
# [29] = target: Myosin light chain kinase family member 4 (Homo sapiens) (UniProt Q86YV6); assay: Binding affinity to MYLK4 at 10 uM by immobilized ligand displacement assay; outline: as §4
# Sequence of Myosin light chain kinase family member 4 (Homo sapiens) (Q86YV6 whole entry): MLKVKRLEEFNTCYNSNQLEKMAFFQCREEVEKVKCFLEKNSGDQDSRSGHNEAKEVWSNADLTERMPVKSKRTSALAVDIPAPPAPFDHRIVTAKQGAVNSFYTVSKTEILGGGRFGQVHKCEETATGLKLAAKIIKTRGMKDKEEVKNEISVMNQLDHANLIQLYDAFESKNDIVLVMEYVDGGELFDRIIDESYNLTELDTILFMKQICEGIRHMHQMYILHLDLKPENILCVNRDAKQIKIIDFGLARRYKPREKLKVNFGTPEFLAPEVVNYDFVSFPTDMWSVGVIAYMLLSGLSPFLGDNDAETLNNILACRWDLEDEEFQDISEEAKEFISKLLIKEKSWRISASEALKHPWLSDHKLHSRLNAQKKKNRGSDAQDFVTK
# Sequence of Mitogen-activated protein kinase 7 (Q13164 whole entry): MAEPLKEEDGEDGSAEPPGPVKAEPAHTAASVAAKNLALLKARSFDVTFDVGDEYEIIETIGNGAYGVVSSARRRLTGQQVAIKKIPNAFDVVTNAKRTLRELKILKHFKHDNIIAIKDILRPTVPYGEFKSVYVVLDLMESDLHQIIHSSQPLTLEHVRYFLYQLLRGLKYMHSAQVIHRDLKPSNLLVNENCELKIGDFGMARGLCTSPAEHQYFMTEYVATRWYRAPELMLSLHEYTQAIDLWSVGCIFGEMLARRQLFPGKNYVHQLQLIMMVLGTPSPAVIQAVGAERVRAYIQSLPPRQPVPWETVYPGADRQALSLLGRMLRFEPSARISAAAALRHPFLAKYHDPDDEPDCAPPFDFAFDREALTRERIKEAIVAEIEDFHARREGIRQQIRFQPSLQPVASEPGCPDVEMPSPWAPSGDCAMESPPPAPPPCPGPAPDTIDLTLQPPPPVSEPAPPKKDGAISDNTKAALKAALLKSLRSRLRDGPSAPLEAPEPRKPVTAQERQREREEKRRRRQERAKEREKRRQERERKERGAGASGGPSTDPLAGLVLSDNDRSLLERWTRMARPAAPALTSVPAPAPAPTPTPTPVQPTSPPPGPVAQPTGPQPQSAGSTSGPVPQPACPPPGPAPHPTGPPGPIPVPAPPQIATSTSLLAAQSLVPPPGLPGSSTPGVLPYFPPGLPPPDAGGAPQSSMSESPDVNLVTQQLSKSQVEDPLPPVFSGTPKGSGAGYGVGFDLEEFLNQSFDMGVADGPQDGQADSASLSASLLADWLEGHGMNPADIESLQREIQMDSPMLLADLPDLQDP
# Sequence of Tyrosine-protein kinase ABL1 (Homo sapiens), P00519 [F317I] (P00519 whole entry F317I): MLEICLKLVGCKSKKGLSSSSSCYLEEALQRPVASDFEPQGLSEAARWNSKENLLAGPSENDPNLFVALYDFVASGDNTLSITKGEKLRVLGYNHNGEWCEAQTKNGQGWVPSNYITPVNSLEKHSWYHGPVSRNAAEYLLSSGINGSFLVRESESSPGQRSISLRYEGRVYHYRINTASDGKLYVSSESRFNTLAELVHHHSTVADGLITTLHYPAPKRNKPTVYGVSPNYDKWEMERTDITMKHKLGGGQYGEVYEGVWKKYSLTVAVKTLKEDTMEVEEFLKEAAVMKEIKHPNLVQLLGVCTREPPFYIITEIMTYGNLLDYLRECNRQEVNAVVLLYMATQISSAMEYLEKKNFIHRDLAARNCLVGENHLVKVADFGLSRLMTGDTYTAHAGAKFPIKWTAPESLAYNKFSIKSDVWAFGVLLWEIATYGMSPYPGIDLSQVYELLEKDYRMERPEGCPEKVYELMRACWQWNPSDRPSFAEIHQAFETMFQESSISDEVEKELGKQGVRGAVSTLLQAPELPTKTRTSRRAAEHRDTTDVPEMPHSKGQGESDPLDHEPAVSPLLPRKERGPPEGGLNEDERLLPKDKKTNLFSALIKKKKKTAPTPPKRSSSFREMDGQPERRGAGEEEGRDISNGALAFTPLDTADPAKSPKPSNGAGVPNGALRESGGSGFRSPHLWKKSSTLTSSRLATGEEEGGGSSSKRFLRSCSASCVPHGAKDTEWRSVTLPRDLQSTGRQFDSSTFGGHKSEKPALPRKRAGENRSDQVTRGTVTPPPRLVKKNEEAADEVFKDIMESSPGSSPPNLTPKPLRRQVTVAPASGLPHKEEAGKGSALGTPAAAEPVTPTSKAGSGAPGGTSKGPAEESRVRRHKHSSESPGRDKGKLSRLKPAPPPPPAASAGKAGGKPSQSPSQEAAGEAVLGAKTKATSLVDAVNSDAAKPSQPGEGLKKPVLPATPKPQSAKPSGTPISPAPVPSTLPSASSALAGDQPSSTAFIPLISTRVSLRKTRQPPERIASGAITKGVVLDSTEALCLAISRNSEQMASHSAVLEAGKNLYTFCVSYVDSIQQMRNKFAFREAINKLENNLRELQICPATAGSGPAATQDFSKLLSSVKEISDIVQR
# Sequence of Protein-tyrosine kinase 6 (Homo sapiens) (Q13882 whole entry, looked up): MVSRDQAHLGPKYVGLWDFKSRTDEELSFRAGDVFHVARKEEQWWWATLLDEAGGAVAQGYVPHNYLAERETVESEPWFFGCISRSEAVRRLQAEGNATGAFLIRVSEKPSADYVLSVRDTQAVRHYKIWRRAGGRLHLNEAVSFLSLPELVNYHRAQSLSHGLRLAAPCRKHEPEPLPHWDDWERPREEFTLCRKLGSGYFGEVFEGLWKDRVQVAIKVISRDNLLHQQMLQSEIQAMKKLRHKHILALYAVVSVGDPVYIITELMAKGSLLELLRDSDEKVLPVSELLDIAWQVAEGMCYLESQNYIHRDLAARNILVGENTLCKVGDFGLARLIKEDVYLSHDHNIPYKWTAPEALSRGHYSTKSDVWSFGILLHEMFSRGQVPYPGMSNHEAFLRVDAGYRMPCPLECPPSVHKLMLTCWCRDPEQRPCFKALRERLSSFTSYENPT
# Sequence of Cyclin-G-associated kinase (Homo sapiens) (O14976 whole entry): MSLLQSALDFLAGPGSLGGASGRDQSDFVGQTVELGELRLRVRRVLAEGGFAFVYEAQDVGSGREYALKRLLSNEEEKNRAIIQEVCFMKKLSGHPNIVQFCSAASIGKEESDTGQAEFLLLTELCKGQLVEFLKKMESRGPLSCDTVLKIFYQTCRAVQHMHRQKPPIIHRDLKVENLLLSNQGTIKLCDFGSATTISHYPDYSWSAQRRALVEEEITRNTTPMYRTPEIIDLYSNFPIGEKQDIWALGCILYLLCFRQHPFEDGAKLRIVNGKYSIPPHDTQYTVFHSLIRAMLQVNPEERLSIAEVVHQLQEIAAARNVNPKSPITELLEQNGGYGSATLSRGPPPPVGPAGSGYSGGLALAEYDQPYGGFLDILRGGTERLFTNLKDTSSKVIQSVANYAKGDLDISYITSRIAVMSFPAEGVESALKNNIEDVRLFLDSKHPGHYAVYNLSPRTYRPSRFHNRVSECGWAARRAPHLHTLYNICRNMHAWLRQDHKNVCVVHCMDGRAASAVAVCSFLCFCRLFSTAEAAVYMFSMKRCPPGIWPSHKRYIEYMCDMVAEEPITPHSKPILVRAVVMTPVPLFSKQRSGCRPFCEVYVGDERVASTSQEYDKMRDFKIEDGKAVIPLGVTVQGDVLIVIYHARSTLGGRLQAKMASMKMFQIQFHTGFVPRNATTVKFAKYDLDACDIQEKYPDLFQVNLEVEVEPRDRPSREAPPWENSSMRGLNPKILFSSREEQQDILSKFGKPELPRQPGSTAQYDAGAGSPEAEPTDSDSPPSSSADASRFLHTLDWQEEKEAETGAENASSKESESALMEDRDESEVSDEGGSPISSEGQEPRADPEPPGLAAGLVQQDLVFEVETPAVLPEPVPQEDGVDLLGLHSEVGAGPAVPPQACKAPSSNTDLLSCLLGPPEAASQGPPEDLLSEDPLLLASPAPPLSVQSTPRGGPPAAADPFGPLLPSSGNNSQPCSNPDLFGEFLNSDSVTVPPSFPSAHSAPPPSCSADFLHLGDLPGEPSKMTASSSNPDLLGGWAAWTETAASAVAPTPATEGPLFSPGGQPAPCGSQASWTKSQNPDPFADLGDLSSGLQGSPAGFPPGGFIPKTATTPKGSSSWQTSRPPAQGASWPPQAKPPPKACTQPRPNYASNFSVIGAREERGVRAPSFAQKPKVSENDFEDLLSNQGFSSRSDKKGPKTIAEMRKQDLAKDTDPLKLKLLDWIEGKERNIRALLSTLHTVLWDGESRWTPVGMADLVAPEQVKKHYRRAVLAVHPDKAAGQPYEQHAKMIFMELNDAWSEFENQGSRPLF
# Sequence of Serine/threonine-protein kinase DCLK1 (O15075 whole entry): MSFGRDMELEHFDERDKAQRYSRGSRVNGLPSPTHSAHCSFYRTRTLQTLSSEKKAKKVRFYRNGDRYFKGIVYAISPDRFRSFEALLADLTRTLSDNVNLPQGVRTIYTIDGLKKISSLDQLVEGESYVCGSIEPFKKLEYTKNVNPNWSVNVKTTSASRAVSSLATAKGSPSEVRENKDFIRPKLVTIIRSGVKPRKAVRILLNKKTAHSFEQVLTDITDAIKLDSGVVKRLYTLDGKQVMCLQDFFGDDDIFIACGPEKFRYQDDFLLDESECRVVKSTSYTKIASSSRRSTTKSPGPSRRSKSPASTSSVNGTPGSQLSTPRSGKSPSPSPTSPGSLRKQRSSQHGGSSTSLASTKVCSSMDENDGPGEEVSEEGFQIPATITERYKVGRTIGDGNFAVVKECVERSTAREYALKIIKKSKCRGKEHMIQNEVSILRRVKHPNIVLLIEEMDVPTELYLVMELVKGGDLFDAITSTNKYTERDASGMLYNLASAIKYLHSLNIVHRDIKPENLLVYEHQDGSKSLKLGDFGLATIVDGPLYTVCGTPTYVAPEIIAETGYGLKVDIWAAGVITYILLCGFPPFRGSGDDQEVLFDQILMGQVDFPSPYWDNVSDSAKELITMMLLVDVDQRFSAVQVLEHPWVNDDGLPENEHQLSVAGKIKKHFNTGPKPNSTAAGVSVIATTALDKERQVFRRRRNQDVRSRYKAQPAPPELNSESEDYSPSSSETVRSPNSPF
structure (smiles),measurement,setting,value
COc1cc(C(=O)N2CCC(N3CCCC3)CC2)ccc1Nc1ncc2c(n1)N(C)c1ccccc1C(=O)N2C,IC50,[1],0.13 µM
same,EC50,PC-3,3.6 µM
same,EC50,BPH-1,1.6 µM
same,EC50,MCF7,> 10 µM
same,EC50,AU565,> 10 µM
same,EC50,SK-N-AS,4.4 µM
same,EC50,NCI-H1299,4.2 µM
same,EC50,NCI-H522,0.95 µM
same,AUC(0-inf),[2],0.907 µg·h/mL
same,half-life,[3],2.62 h
same,clearance,[4],1.1 L/h/kg
same,Vd,[5],5.36 L/kg
same,Tmax,[6],2 h
same,Cmax,[7],1.29 µg/mL
same,AUC(0-inf),[8],7.87 µg·h/mL
same,bioavailability,[9],86.6%
COc1cc(N2CCC(O)CC2)ccc1Nc1ncc2c(n1)N(C)c1ccccc1C(=O)N2C,IC50,[1],0.24 µM
COc1cc(N2CCN(C)CC2)ccc1Nc1ncc2c(n1)N(C1CCCC1)c1ccccc1C(=O)N2C,IC50,[1],0.2 µM
Cc1cc(N2CCN(C)CC2)ccc1Nc1ncc2c(n1)N(C)c1ccccc1C(=O)N2C,IC50,[1],0.28 µM
COc1cc(N2CCN(C)CC2)ccc1Nc1ncc2c(n1)N(C)c1ccccc1C(=O)N2C,Kd,[10],0.0012 µM
same,Kd,[11],0.01 µM
same,Kd,[12],0.029 µM
COc1cc(C2CCN(C)CC2)ccc1Nc1ncc2c(n1)N(C)c1ccccc1C(=O)N2C,IC50,[1],0.26 µM
COc1cc(N2CCN(C)CC2)ccc1Nc1ncc2c(n1)N(C)c1cc(Cl)ccc1C(=O)N2C,IC50,[1],11.4 µM
COc1cc(C(=O)NCCN(C)C)ccc1Nc1ncc2c(n1)N(C)c1ccccc1C(=O)N2C,IC50,[1],0.24 µM
CCOc1cc(N2CCC(O)CC2)ccc1Nc1ncc2c(n1)N(C)c1ccccc1C(=O)N2C,Tmax,[13],4.8 min
same,Cmax,[14],0.439 µg/mL
same,AUC(0-inf),[15],0.658 µg·h/mL
same,half-life,[16],2 h
same,clearance,[17],1.53 L/h/kg
same,Vd,[18],3.4 L/kg
same,Tmax,[19],0.5 h
same,Cmax,[20],0.247 µg/mL
same,AUC(0-inf),[21],0.903 µg·h/mL
same,t1/2,Rattus norvegicus,3.4 h
same,CL/F,[22],2.22 L/h/kg
same,bioavailability,[23],68.6%
same,inhibition in vivo at 50 mg/kg,HeLa,95%
same,Activity,Mus musculus,Non-toxic
COc1cc(C(=O)NC2CCN(C)CC2)ccc1Nc1ncc2c(n1)N(C)c1ccccc1C(=O)N2C,IC50,[1],0.32 µM
COc1cc(N2CCN(C)CC2)ccc1Nc1ncc2c(n1)N(C)c1ccc(Cl)cc1C(=O)N2C,IC50,[1],1.24 µM
COc1cc(N2CCN(C)CC2)ccc1Nc1ncc2c(n1)N(C(C)C)c1ccccc1C(=O)N2C,IC50,[1],0.23 µM
COc1cc(N2CCN(C)CC2)ccc1Nc1ncc2c(n1)N(C)c1cc(F)ccc1C(=O)N2C,IC50,[1],1.32 µM
COc1cc(N2CCN(C)CC2)ccc1Nc1ncc2c(n1)N(C)c1ccccc1C(=O)N2,inhibition,[24],> 90%
same,inhibition,[25],> 90%
same,inhibition,[26],> 90%
same,inhibition,[27],> 90%
same,inhibition,[28],> 90%
same,inhibition,[29],> 90%
CN1C(=O)c2ccccc2N(C)c2nc(Nc3ccc(S(N)(=O)=O)cc3)ncc21,IC50,[1],0.31 µM
COc1cc(N2CCN(C)CC2)ccc1Nc1ncc2c(n1)N(C)c1ccc(C)cc1C(=O)N2C,IC50,[1],3.1 µM
COc1cc(N2CCOCC2)ccc1Nc1ncc2c(n1)N(C)c1ccccc1C(=O)N2C,IC50,[1],0.26 µM
CCN1c2ccccc2C(=O)N(C)c2cnc(Nc3ccc(N4CCN(C)CC4)cc3OC)nc21,IC50,[1],0.2 µM
COc1cc(N2CCNCC2)ccc1Nc1ncc2c(n1)N(C)c1ccccc1C(=O)N2C,IC50,[1],0.23 µM
